Data published in PMC3780362 (Nuclear medicine and biology, 2009).

Columns and labels:
[1] = molecular target: T1, 5-HT1B receptor (Macaca mulatta, UniProt F6SFA9); experiment: Binding selectivity PET study: blocking of [11C]P943 with GR127935; type: in vivo, Rhesus monkey
How it was run: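 About three hours later came a second scan with GR127935 2 mg/kg i.v. bolus given before the tracer. Dose was 5.4 ± 0.7 mCi at 6.3 ± 0.9 mCi/nmol. BPND = ROI/cerebellum ratio from 70-100 min, minus 1, in control and blocked scans.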

[2] = molecular target: T1, 5-HT1B receptor; experiment: Baseline brain PET imaging with [11C]P943; type: in vivo, Rhesus monkey
How it was run: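 Rhesus monkeys (5-8 kg) were fasted overnight, given ketamine 10 mg/kg i.m. and glycopyrrolate, then kept on ~2% isoflurane and scanned on HRRT PET after a transmission scan. Tracer dose was 5-7 mCi. Bolus scan: one animal, 120 min list-mode acquisition. Bolus plus infusion scans: Kbol 150 min, four animals. BPND = mean ROI/cerebellum concentration over 70-100 min, minus 1.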

[3] = molecular target: T1, 5-HT1B receptor; experiment: Binding saturability PET study; type: in vivo, Rhesus monkey; conditions: high SA
How it was run: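 Self-block design: 2 anesthetized rhesus monkeys, each scanned on two days at high, medium and low specific activity by adding unlabeled test compound (12 scans). Dosing was 2 min i.v. bolus plus 118 min constant infusion, Kbol 150 min for high-SA scans. Net high SA at injection was 111.7 MBq/nmol. BPND = ROI/cerebellum equilibrium ratio over 70-100 min, minus 1.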

[4] = molecular target: 5-HT1B (Homo sapiens, UniProt P28222); experiment: NIMH Psychoactive Drug Screening Program binding; conditions: based on the in vitro data
Sequence of 5-HT1B (P28222 whole entry, species assumed): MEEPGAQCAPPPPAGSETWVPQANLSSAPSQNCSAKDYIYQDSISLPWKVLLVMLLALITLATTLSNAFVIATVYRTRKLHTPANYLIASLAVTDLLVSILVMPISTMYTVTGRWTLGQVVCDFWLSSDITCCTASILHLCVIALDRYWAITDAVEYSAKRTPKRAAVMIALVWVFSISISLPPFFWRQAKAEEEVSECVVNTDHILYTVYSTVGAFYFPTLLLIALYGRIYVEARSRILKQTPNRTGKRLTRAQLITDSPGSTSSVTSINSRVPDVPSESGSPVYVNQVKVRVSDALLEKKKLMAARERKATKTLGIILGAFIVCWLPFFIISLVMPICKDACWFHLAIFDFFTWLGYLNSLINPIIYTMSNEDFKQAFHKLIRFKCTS

[5] = test system: human 5-HT1B receptor; conditions: selectivity; cited from earlier work
[6] = Mean of two monkeys, GR127935 2 mg/kg i.v.
[7] = Monkey#1, GR127935 2 mg/kg i.v.
[8] = Monkey#2, GR127935 2 mg/kg i.v.

T1 sequence (F6SFA9 1-390): as the sequence (P28222 whole entry, species assumed) above, with V20A, A35T, S45A, I105V, E198D, K301R, M337L counted along it

Structure (SMILES): COc1ccc(NC(=O)c2ccc(-c3ccc(-c4noc(C)n4)cc3C)cc2)cc1N1CCN(C)CC1 [GR127935]
- %Reduction in BPND Caudate [1, 6]: 62%
- %Reduction in BPND Cingulate [1, 6]: 64%
- %Reduction in BPND Frontal [1, 6]: 91%
- %Reduction in BPND Globus Pallidus [1, 6]: 73%
- %Reduction in BPND Insula [1, 6]: 53%
- %Reduction in BPND Occipital [1, 6]: 95%
- %Reduction in BPND Putamen [1, 6]: 40%
- %Reduction in BPND Thalamus [1, 6]: 75%
- %Reduction in BPND Caudate [1, 7]: 78%
- %Reduction in BPND Cingulate [1, 7]: 66%
- %Reduction in BPND Frontal [1, 7]: 84%
- %Reduction in BPND Globus Pallidus [1, 7]: 80%
- %Reduction in BPND Insula [1, 7]: 61%
- %Reduction in BPND Occipital [1, 7]: 96%
- %Reduction in BPND Putamen [1, 7]: 47%
- %Reduction in BPND Thalamus [1, 7]: 76%
- %Reduction in BPND Caudate [1, 8]: 45%
- %Reduction in BPND Cingulate [1, 8]: 61%
- %Reduction in BPND Frontal [1, 8]: 98%
- %Reduction in BPND Globus Pallidus [1, 8]: 66%
- %Reduction in BPND Insula [1, 8]: 45%
- %Reduction in BPND Occipital [1, 8]: 94%
- %Reduction in BPND Putamen [1, 8]: 33%
- %Reduction in BPND Thalamus [1, 8]: 74%
- BPND frontal cortex after blockade ([1]; after GR127935 2 mg/kg i.v.): 0.06
- BPND occipital after blockade ([1]; after GR127935 2 mg/kg i.v.): 0.03

Structure (SMILES): COC(C)(C)c1ccc(N2CC[C@@H](Cc3ccccc3N3CCN(C)CC3)C2=O)cc1 [[^11C]P943, (R)-1-(4-(2-methoxypropan-2-yl)phenyl)-3-(2-(4-methylpiperazin-1-yl)benzyl)pyrrolidin-2-one]
- time of peak uptake in most brain regions ([2]; 2 hr baseline scan, bolus injection): 10 to 30 min
- time at which equilibrium was reached in the brain ([2]; bolus plus infusion): ~70 min
- BPND frontal cortex, control scan ([1]; before blockade, paired study): 0.49
- BPND occipital, control scan ([1]; before blockade, paired study): 0.71
- BPND at high specific activity, globus pallidus [3]: 0.57
- BPND at high specific activity, occipital cortex ([3]; highest value): 0.80

Structure (SMILES): COC(C)(C)c1ccc(N2CC[C@@H](Cc3ccccc3N3CCN(C)CC3)C2=O)cc1 [P943, R-1-[4-(2-methoxy-isopropyl)-phenyl]-3-[2-(4-methyl-piperazin-1-yl)benzyl]-pyrrolidin-2-one]
- affinity for 5HT1B higher than for 5-HT1A receptors [4]: 50-100 times
- affinity for other 5-HT and non-5-HT receptors lower than for 5-HT1B [5]: at least 100 fold
